In ChEMBL document CHEMBL1138658, “Novel 2-aminotetralin and 3-aminochroman derivatives as selective serotonin 5-HT7 receptor agonists and antagonists” (J Med Chem, 2004):

Experiments:
Rattus norvegicus = organism: Rattus norvegicus; assay: Inhibition of 3[H]8-OH--DPAT and [3H]5-HT binding to 5-hydroxytryptamine 1A receptor and 5-hydroxytryptamine 7 receptor in rat
Summary of the method: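 Displacement binding with [3H]-8-OH-DPAT at 5-HT1A in rat hippocampal cells, and with [3H]-5-HT at rat 5-HT7 expressed in CHO or Sf9 cells.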

[1] = molecular target: 5-hydroxytryptamine receptor 7 (Rattus norvegicus) (UniProt P32305); assay: Stimulation of cAMP production in CHO cells expressing rat 5-hydroxytryptamine 7 receptor; Antagonist; type: functional, cell-based; settings: filed as antagonist
Summary of the method: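 Functional assay in CHO cells expressing rat 5-HT7 receptor, read as cAMP production. Efficacy is expressed as % of the cAMP production stimulated by 5-HT.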

[2] = molecular target: 5-hydroxytryptamine receptor 7 (Rattus norvegicus, UniProt P32305); assay: Inhibition of [3H]-5-HT binding to rat 5-hydroxytryptamine 7 receptor
Summary of the method: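 Rat 5-HT7 receptor expressed in CHO or Sf9 cells; [3H]-5-HT radioligand displacement.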

[3] = molecular target: T1, 5-hydroxytryptamine receptor 1A (Rattus norvegicus, UniProt P19327); assay: Inhibition of [3H]8-OH-DPAT binding to rat 5-hydroxytryptamine 1A receptor
T1 sequence (P19327 whole entry): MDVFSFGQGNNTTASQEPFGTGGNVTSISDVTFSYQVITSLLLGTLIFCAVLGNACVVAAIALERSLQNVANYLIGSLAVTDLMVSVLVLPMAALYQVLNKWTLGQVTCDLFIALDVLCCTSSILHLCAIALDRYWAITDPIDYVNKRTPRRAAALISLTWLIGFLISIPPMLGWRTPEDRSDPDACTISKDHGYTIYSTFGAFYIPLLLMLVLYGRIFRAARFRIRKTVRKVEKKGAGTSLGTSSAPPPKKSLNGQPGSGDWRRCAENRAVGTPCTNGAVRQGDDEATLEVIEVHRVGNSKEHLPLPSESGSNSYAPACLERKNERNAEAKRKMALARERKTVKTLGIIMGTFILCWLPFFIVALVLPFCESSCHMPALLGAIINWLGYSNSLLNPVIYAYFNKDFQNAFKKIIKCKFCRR
Summary of the method: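 Radioligand [3H]-8-OH-DPAT; receptor source either CHO cells expressing human 5-HT1A or rat hippocampal cells.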

[4] = molecular target: 5-hydroxytryptamine receptor 7 (Rattus norvegicus) (UniProt P32305); assay: Stimulation of cAMP production in CHO cells expressing rat 5-hydroxytryptamine 7 receptor; type: functional, cell-based
Summary of the method: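 cAMP production in CHO cells expressing rat 5-HT7 receptor. Efficacy is expressed as percent of the 5-HT-stimulated production.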

[5] = molecular target: D(2) dopamine receptor (Homo sapiens) (UniProt P14416); assay: Inhibition of [3H]raclopride binding to Dopamine receptor D2A in human
D(2) dopamine receptor (Homo sapiens), sequence (P14416 whole entry, looked up): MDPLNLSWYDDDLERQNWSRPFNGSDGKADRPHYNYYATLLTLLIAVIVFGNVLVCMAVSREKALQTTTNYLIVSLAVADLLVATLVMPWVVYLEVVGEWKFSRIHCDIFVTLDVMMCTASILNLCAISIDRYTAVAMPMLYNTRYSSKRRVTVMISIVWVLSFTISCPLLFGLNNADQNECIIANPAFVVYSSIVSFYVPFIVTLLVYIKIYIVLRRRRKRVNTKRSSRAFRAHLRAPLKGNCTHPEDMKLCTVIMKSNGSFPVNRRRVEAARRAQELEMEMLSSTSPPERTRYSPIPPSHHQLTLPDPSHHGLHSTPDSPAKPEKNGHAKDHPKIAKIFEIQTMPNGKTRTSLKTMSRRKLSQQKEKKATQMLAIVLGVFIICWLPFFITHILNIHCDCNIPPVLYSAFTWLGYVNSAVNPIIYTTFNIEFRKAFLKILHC

5-hydroxytryptamine receptor 7 (Rattus norvegicus), sequence (P32305 whole entry): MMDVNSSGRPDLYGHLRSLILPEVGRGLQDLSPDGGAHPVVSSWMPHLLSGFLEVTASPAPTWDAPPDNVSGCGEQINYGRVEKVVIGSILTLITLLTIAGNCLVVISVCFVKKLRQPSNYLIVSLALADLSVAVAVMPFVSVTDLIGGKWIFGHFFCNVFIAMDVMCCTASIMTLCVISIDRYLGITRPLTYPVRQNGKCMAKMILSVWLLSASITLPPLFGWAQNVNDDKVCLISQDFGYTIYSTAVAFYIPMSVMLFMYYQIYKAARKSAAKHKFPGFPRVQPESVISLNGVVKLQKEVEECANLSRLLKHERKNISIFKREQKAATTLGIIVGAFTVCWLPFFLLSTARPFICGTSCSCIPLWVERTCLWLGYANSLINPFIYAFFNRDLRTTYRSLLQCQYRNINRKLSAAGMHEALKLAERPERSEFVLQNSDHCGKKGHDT
5-hydroxytryptamine receptor 7, sequence (P32305 whole entry): as above

For `O=S(=O)(c1ccc2c(c1)CC=C2)N1CCC[C@@H]1CCN1CCC(Oc2ccc(Cl)cc2)CC1`, which Ratio (Rattus norvegicus) is on record?
Its Ratio is 282.

And the Efficacy [1]?
The Efficacy was “Antagonist”.

And the Ki [2]?
The Ki was 1.99 nM.

And the Ki [3]?
The Ki was 562 nM.

`O=C1c2ccccc2CCCN1CCN1CCC(n2c(O)nc3cc(F)ccc32)CC1` was tested. Which Efficacy [1] did it give?
The Efficacy was “Antagonist”.

`CCCN(CCC)[C@H]1COc2c(cccc2-c2ccccc2OC)C1` was tested. Which Ratio (Rattus norvegicus) did it give?
Its Ratio is 3.8.

And the Efficacy [4]?
The Efficacy was 100%.

And the Ki [2]?
Its Ki is 2.7 nM.

And the Ki [3]?
The Ki was 10.3 nM.

And the Ki [5]?
The Ki was 512 nM.

`CCCN(CCC)[C@H]1COc2c(cccc2-c2ccc(OC)cc2)C1` was tested. Which Efficacy [4] did it give?
The Efficacy was 91%.

What about the Ki [2] of the same compound?
Its Ki is 12.6 nM.

And the Ki [3]?
Its Ki is 1.31 nM.

`CCCN(CCC)[C@@H]1COc2c(cccc2-c2ccccc2OC)C1` was tested. Which Ratio (Rattus norvegicus) did it give?
Its Ratio is 1.9.

What about the Ki [2] of the same compound?
Its Ki is 364 nM.

What about the Ki [3] of the same compound?
The Ki was 680 nM.

And the Ki [5]?
The Ki was 2110 nM.

What does the source list for `COc1cccc(OC)c1-c1cccc2c1OC[C@H](N(C)C)C2`?
Ratio (Rattus norvegicus): > 189; Efficacy [4]: 28%; Ki [2]: 5.29 nM; Ki [3]: > 1000 nM

For `CCCN(CCC)[C@H]1COc2c(cccc2-c2c(OC)cccc2OC)C1`, which Ratio (Rattus norvegicus) is on record?
Its Ratio is 27.

And the Efficacy [4]?
The Efficacy was 154%.

What about the Ki [2] of the same compound?
The Ki was 6.44 nM.

What about the Ki [3] of the same compound?
The Ki was 174 nM.

How did the Ratio (Rattus norvegicus) turn out when `COc1cccc(OC)c1-c1cccc2c1CC[C@H](N)C2` was run?
Its Ratio is greater than 12.7.

And the Ki [2]?
Its Ki is 78.7 nM.

What about the Ki [3] of the same compound?
The Ki was greater than 1000 nM.

For `CCCN(CCC)[C@H]1COc2c(cccc2-c2ccccc2)C1`, which Efficacy [4] is on record?
The Efficacy was 100%.

What about the Ki [2] of the same compound?
Its Ki is 2.92 nM.

And the Ki [3]?
Its Ki is 1.23 nM.

With `CCCN(CCC)[C@H]1CCc2c(cccc2-c2ccccc2)C1` as the compound, how does the Ratio (Rattus norvegicus) read?
The Ratio was 0.26.

And the Efficacy [4]?
Its Efficacy is 100%.

And the Ki [2]?
Its Ki is 3.38 nM.

What about the Ki [3] of the same compound?
Its Ki is 0.87 nM.

For `O=C1Nc2cccc3c2C1(CCCCN1CCc2sccc2C1)CCC3` (configuration not stated), which Ratio (Rattus norvegicus) is on record?
Its Ratio is 79.

What about the Efficacy [1] of the same compound?
The Efficacy was “Antagonist”.

And the Ki [2]?
Its Ki is 6.46 nM.

And the Ki [3]?
Its Ki is 513 nM.

Which Ratio (Rattus norvegicus) does the source give for `CCCN(CCC)[C@H]1CCc2c(cccc2-c2ccc(OC)cc2)C1` here?
Its Ratio is 0.12.

And the Ki [2]?
Its Ki is 12.4 nM.

What about the Ki [3] of the same compound?
Its Ki is 1.49 nM.

For `O=C1c2ccccc2CCCN1CCN1CCC(n2c(=O)[nH]c3cc(F)ccc32)CC1`, which Ki [2] is on record?
The Ki was 2.24 nM.

What about the Ki [3] of the same compound?
The Ki was 479 nM.

With `CCCN(CCC)[C@H]1CCc2c(cccc2-c2ccccc2OC)C1` as the compound, how does the Ratio (Rattus norvegicus) read?
The Ratio was 6.8.

What about the Efficacy [4] of the same compound?
Its Efficacy is 100%.

And the Ki [2]?
Its Ki is 1.73 nM.

And the Ki [3]?
The Ki was 11.7 nM.

What does the source list for `Cc1cccc(C#N)c1-c1cccc2c1-c1cccc3c1[C@@H](C2)N(C)CC3`?
Ratio (Rattus norvegicus): 37; Efficacy [1]: Antagonist; Ki [3]: 142 nM; Ki [5]: 498 nM
